High-throughput results from PubChem BioAssay.
Only some compounds are listed: those with a hit (about 2.9% of all), similar ones and a draw of the others.
Apaf-1 inh: inhibitors of human Apaf-1 apoptosome | O14727 | reconstituted apoptosome caspase-3 activity, DEVD-Rh110 fluorescence | inhibition, % at 20 µM | 0.71% of 330,000 active | AID 489030; active = inhibition of at least 40% at 20 µM
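detection = Rh110 fluorescence intensity | test system = biochemical Apaf-1 apoptosome reconstitution | also added = cytochrome c and DEVD-Rh110 substrate | schedule = 30 min plus 50 min, RT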
PfGluPho inh: PfG6PD (Plasmodium falciparum) enzyme inhibition | 0.78% of 350,000 active | PfGluPho enzyme, NADPH resazurin-diaphorase fluorescence | inhibition, % at 20 µM | AID 504690;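 active = inhibition reaching at least a set limit at 20 µM in the primary screen, cut at about 59% in these data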
UBC13 inh: human UBC13 polyubiquitination inhibition | AID 485273 | P61088 | UBC13 polyubiquitin chain formation, TR-FRET | inhibition, % at 20 µM | 0.47% of 330,000 active; in the data active = inhibition above about 45%, passing the limit was not always enough
Target sequence (P61088 whole entry, looked up): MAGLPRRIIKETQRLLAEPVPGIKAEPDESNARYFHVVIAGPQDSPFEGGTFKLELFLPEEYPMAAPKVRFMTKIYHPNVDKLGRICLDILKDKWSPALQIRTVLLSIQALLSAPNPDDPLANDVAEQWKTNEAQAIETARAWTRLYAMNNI
EBNA-1 inh: blocks EBNA-1 binding to DNA. inhibition, % at 14.8 µM. AID 1950. 0.34% of 300,000 active. EBNA-1 DNA binding, fluorescence polarization; in the data active = inhibition above about 28%
ZTA DNA inh: ZTA (EBV) inhibition in EBNA-1 counter-screen | ZTA-DNA binding, fluorescence polarization | inhibition, % at 11 µM | 0.15% of 320,000 active; in the data active = inhibition above about 33%
PfM18AAP inh-1: PfM18AAP enzyme inhibition | recombinant PfM18AAP, H-Glu-NHMec fluorogenic cleavage | inhibition, % at 7.35 µM | 1.2% of 290,000 active | AID 1822;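 active = inhibition above the campaign mean inhibition over all tested compounds plus 3 SD, cut at about 28% in these data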
PfM18AAP inh-2: PfM18AAP inhibition, confirmation. shares compounds with PfM18AAP inh-1. recombinant PfM18AAP, H-Glu-NHMec fluorogenic cleavage. inhibition, % at 7.35 µM. 28% of 2,400 active. AID 2170;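 active = mean inhibition over replicate wells above the hit cutoff set for the earlier primary screen, cut at about 29% in these data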
CTSL1 confirm: counter-screen for PFM18AAP inhibitors: confirmation of human cathepsin L inhibitors. shares compounds with PfM18AAP inh-1. purified cathepsin L1, Z-Leu-Arg-MCA fluorescence. inhibition, % at 5.96 µM. 2,400 tested, under 10 active. AID 2178;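 active = average inhibition across replicates above the hit cutoff set in the earlier primary screen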
Target sequence (P07711 whole entry, looked up): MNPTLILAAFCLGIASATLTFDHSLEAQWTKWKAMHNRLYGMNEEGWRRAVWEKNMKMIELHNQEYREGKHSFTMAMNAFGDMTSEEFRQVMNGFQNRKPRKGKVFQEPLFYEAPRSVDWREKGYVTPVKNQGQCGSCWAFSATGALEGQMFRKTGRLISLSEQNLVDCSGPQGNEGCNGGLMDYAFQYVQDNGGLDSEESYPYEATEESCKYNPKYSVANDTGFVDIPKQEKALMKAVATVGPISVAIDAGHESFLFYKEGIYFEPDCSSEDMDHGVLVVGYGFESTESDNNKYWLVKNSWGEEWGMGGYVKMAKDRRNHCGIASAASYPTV
Apaf-1 inh conf: confirmation of Apaf-1 inhibitors; shares compounds with Apaf-1 inh; reconstituted apoptosome, caspase-3 DEVD-Rh110 fluorescence; inhibition, % at 20 µM; 25% of 1,800 active;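 active = mean inhibition of at least 40% at 20 µM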
Rh110 interf inh: Rh110 signal interference in Apaf-1 inhibitor counter-screen; Rh110 fluorescence interference, quenched caspase reaction; activation (fluorescence interference), % at 20 µM; 1,800 tested, under 10 active; shares compounds with Apaf-1 inh;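 active = signal rise of 40% or more at 20 µM, treated as a fluorescence artifact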
PfGluPho conf: confirmation of Plasmodium falciparum G6PD inhibitors; shares compounds with PfGluPho inh; recombinant PfGluPho, NADPH-diaphorase-resazurin fluorescence; inhibition, % at 20 µM; 34% of 2,400 active;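 active = inhibition of at least 50% at 20 µM in any single replicate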
Diaph ctr 10uM: counter-screen for P. falciparum G6PD inhibitors: diaphorase inhibitors, oxidizers. shares compounds with PfGluPho inh. diaphorase-coupled resazurin reduction, fluorescence, NADPH 10 uM. inhibition, % at 20 µM. 39% of 820 active;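 active = average inhibition reaching 50% or more with the compound at 20 µM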;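 note: resorufin red fluorescence formed as diaphorase reduces resazurin using NADPH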
Diaph ctr 30uM: counter-screen for P. falciparum G6PD inhibitors: diaphorase inhibitors, oxidizers | 29% of 820 active | Diaphorase/resazurin coupled assay, resorufin fluorescence, 30 uM NADPH | shares compounds with PfGluPho inh | AID 504863 | inhibition, % at 20 µM;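 active = inhibition averaging 50% or more, tested at 20 µM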
Numbers stand for hits; . = inactive; / = no result given.

SMILES | Apaf-1 inh | PfGluPho inh | UBC13 inh | EBNA-1 inh | ZTA DNA inh | PfM18AAP inh-1 | PfM18AAP inh-2 | CTSL1 confirm | PfGluPho conf | Diaph ctr 10uM | Diaph ctr 30uM | others
COCCN(C(=S)Nc1c(C)cc(C)cc1C)C(C)c1cccnc1 (stereo unspecified) | . | 69.1 | . | . | . | 49.3 | . | . | . | / | /
COc1cc(OC)cc(C(=O)NCC(=O)N2CCN(c3ccc(O)cc3)CC2)c1 | . | 59.8 | . | . | . | 35.6 | . | . | . | / | /
CCOC(=O)C1=C(C)N[C@@]2(O)c3ccccc3C(=O)[C@@]12O | . | . | . | . | . | . | / | / | / | / | /
Oc1ccc(/C=N/N2CCCCC2)c(O)c1O | 69.6 | 117.9 | . | . | . | 48.1 | . | . | 91.6 | 98.4 | 96.1 | Apaf-1 inh conf=.;Rh110 interf inh=.
C=CCN=c1scc(-c2ccco2)n1/N=C/c1ccc(O)c(O)c1O | . | 73.5 | . | . | . | 44.8 | . | . | 48.2 | . | .
c1ccc(C2Nc3cccc4cccc(c34)N2)cc1 | . | . | . | . | . | . | / | / | / | / | /
S=C(c1ccc(Br)cc1)N1CCN(Cc2ccccc2)CC1 | . | 59.7 | . | . | . | 42.5 | . | . | . | / | /
CN1CCN(C(=S)c2ccc(Br)cc2)CC1 | . | 59.2 | . | . | . | 47.3 | . | . | 60.6 | . | .
COc1cc(/C=C/C(=O)O)ccc1O | . | . | . | . | . | / | / | / | / | / | /
O=C1CN(C(=O)c2cc3ccccc3o2)c2ccccc2N1 | . | . | . | . | . | . | / | / | / | / | /
COc1cc(C2Nc3ccc4ncccc4c3C3=C2C(=O)CCC3)cc(OC)c1O (stereo unspecified) | . | 69.4 | . | . | . | 43.2 | . | . | . | / | /
O=C(CNC(=O)C(c1ccccc1)c1ccccc1)N/N=C\c1ccc(C(=O)O)cc1 | . | . | . | . | . | . | / | / | / | / | /
N/C(Cc1ccc(Cl)c(Cl)c1)=N\OC(=O)c1ccc(Br)o1 | . | . | . | . | . | . | / | / | / | / | /
CN1/C(=C\C(=O)c2cccs2)Sc2ccccc21 | . | 104.6 | . | . | . | 53.6 | . | . | 62.4 | . | .
COc1cc(C(=S)N2CCN(c3cccc(Cl)c3)CC2)ccc1O | . | . | . | . | . | . | / | / | . | / | /
O=C(COc1ccc(F)cc1Cl)NC1CCCCCC1 | . | . | . | / | . | / | / | / | / | / | /
OCCN1CCN(C(=S)c2ccc(Cl)c(Cl)c2)CC1 | . | 64.2 | . | . | . | 49.2 | . | . | 53.3 | . | .
CN=c1scc(C)n1/N=C/c1ccc(O)c(O)c1O | . | 88.2 | . | . | . | 47.4 | . | . | 77.9 | . | .
COc1cccc(OC)c1C(=O)OCC(=O)NCCNC(=O)COC(=O)c1c(OC)cccc1OC | / | . | / | / | / | / | / | / | / | / | /
COc1ccc2c(c1)C(=O)Cc1ccccc1O2 | . | . | . | . | . | / | / | / | / | / | /
CCCCCC(/C=N/Nc1ccc(S(=O)(=O)N2CCOCC2)cc1[N+](=O)[O-])=C\c1ccccc1 | . | . | . | . | . | . | / | / | / | / | /
Cc1nc2ccccc2c(=O)n1/N=C/c1ccc(O)c(O)c1O | . | 91.9 | . | . | . | 46.7 | . | . | 100.5 | 97.4 | 95.6
CN1CCc2cccc3c2C1Cc1ccc(O)c(O)c1-3 (stereo unspecified) | 49.6 | 64.0 | . | . | . | 74.8 | 73.7 | . | . | / | /
Cc1ccc(N2C(=O)C3C4CCC(O4)C3C2=O)c(OC(F)F)c1 (stereo unspecified) | . | . | . | / | . | / | / | / | / | / | /
COc1ccc(NC(C)C(=O)N/N=C/c2ccccc2OCc2cccc(Br)c2)cc1 (stereo unspecified) | . | . | . | . | . | . | / | / | / | / | /
